Experimental data taken from ChEMBL document CHEMBL1799922, “Synthesis and antimycobacterial activity of prodrugs of indeno[2,1-c]quinoline derivatives” (Eur J Med Chem, 2011).
Values after ≈ are worked out from the molar mass of the structure shown.

How the values were obtained:
[1] = system: Mycobacterium tuberculosis; test: Antimicrobial activity against Mycobacterium tuberculosis H37Rv ATCC 27294 after 16 to 24 hrs by microplate alamar blue assay; type: functional
Summary of the method: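 M. tuberculosis H37Rv inoculum 2×10^5 cfu/mL (100 µL) added to twofold dilutions in Middlebrook 7H12 medium; final test range 128 µM to 0.5 µM from 12.8 mM DMSO stocks. Incubated 37 °C; day 7 Tween 80 plus Alamar Blue added, further 16-24 h at 37 °C. Fluorescence ex 530/em 590 nm; MIC = lowest concentration giving >90% fluorescence reduction versus replicate bacteria-only controls. Rifampin, isoniazid controls.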

[2] = Octanol-water partition coefficient, log P of the compound at pH 7.4 at room temperature by UV spectrophotometric analysis; type: physicochemical
Summary of the method: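 Shake-flask method at room temperature: 1-octanol and phosphate buffer (pH 7.4) were pre-saturated by shaking for 24 h. Compound at 10^-4 M in equal volumes of both phases was shaken vigorously for 1 h, left to stand 15 min, then centrifuged 10 min at 10,000 rpm. UV absorbance of each phase was read at 280 nm against blanks, and P was taken as the octanol/water absorbance ratio.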

[3] = Half life in 10% aqueous ammonia buffer at pH 8 assessed as hydrolysis to 2-bromo-6-(1H-imidazol-1-yl)-7H-indeno[2,1-c]quinolin-7-one oxime at 37 degC by LC-MS analysis; type: physicochemical
Summary of the method: (§1)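 Chemical hydrolysis: 1 mg prodrug dissolved in 1 mL of 10% aqueous ammonia in methanol (pH 8) and held in a thermostatted water bath at 37 °C, up to 24 h. Conversion to the parent oxime was followed by TLC and LC-MS. t1/2 is the time to 50% hydrolysis.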

[4] = system: Serum; test: Stability of the compound in 80% human blood serum assessed as hydrolysis to 2-bromo-6-(1H-imidazol-1-yl)-7H-indeno[2,1-c]quinolin-7-one oxime at 1 mg after 24 hrs at 37 degC by LC-MS analysis; type: ADME, cell-free; parameters: scale not given: the % may be the effect or the level left
Summary of the method: (§2)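 Enzymatic hydrolysis: 1 mg prodrug dissolved in 1 mL ethanol, then 200 µL preheated human blood serum diluted to 80% with 0.16 M phosphate buffer (pH 7.4) was added. Samples were kept at 37 °C (24 h) and centrifuged 10 min at 10,000 rpm. Remaining prodrug in the supernatant was monitored by TLC and LC-MS. t1/2 is the time to 50% hydrolysis.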

[5] = Cytotoxicity against human U937 cells assessed as cell viability at 1.25 ug/ml after 72 hrs by MTT assay; type: cell-based, U-937; conditions: read-out: Activity
Summary of the method: (§3)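 U937 human monocytic cells plated at 1 × 10^5 cells/mL and allowed to adhere for 1 h at 37 °C in 5% CO2. Non-adherent cells were washed off with RPMI 1640. Adherent cells were exposed to compound in triplicate, with medium alone as the live control and 3% Tween 20 as the dead control. MTT (5 mg/mL in PBS) was then added for 3 h at 37 °C. Formazan was dissolved in 0.4 M HCl/isopropanol and absorbance read at 600 nm. Results are expressed as % cell viability.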

[6] = Cytotoxicity against human U937 cells assessed as cell viability at 10 ug/ml after 72 hrs by MTT assay; type: cell-based, U-937; conditions: read-out: Activity; summary of the method: as §3
[7] = Half life in human blood serum by LC-MS analysis; type: ADME, cell-free, Plasma; summary of the method: as §2
[8] = Stability of the compound in 10% aqueous ammonia buffer at pH 8 assessed as hydrolysis to 2-bromo-6-(1H-imidazol-1-yl)-7H-indeno[2,1-c]quinolin-7-one oxime at 1 mg at 37 degC by LC-MS analysis; type: physicochemical; parameters: scale not given: the % may be the effect or the level left; summary of the method: as §1
[9] = Selectivity index, ratio CC50 for human U937 cells to MIC for Mycobacterium tuberculosis H37Rv ATCC 27294; type: functional, U-937
[10] = Cytotoxicity against human U937 cells assessed as cell viability at 20 ug/ml after 72 hrs by MTT assay; type: cell-based, U-937; conditions: read-out: Activity; summary of the method: as §3
[11] = Cytotoxicity against human U937 cells assessed as cell viability at 5 ug/ml after 72 hrs by MTT assay; type: cell-based, U-937; conditions: read-out: Activity; summary of the method: as §3

| SMILES | MIC [1] | logD [2] | half-life [3] | Activity [4] | viability at 72 h, 1.25 ug/ml [5] | viability at 72 h, 10 ug/ml [6] | half-life [7] | Activity [8] | Selectivity Index [9] | viability at 72 h, 20 ug/ml [10] | viability at 72 h, 5 ug/ml [11] |
| --- | --- | --- | --- | --- | --- | --- | --- | --- | --- | --- | --- |
| CC(=O)NCC(=O)O/N=C1\c2ccccc2-c2c1c(N1CCN(c3ccccn3)CC1)nc1ccc(Br)cc21 | 6 µg/mL (≈ 10.2 µM) | 1.2 | 144 h | 95% | 83% | 77% | 192 h | 95% | – | – | – |
| CCCCCC(=O)O/N=C1\c2ccccc2-c2c1c(-n1ccnc1)nc1ccc(Br)cc21 | 1.5 µg/mL (≈ 3.07 µM) | 2.1 | 144 h | 85% | 81% | 100% | 240 h | 90% | – | – | – |
| O=C(CCCCBr)O/N=C1\c2ccccc2-c2c1c(N1CCN(c3ccccn3)CC1)nc1ccc(Br)cc21 | 2.03 µg/mL (≈ 3.13 µM) | 1.5 | 96 h | 10% | 99% | 79% | – | 95% | >20 | 80% | 94% |
| CC(C)(C)OC(=O)N[C@H](C(=O)O/N=C1\c2ccccc2-c2c1c(N1CCN(c3ccccn3)CC1)nc1ccc(Br)cc21)C(C)(C)C | 1.52 µg/mL (≈ 2.17 µM) | 1.5 | 48 h | 11% | 92% | 87% | – | 95% | >26 | 82% | 86% |
| CCCCCCCCC(=O)OC1(C)c2ccccc2-c2c1c(-n1ccnc1)nc1ccc(Br)cc21 (configuration not stated) | 1.56 µg/mL (≈ 2.93 µM) | 1.6 | 288 h | Not Active | 86% | 71% | – | 90% | 11.4 | 50% | 75% |
| CCCCCCC(=O)OC1(C)c2ccccc2-c2c1c(-n1ccnc1)nc1ccc(Br)cc21 (configuration not stated) | 0.42 µg/mL (≈ 0.833 µM) | 1.7 | 312 h | Not Active | 85% | 68% | – | 86% | 40.2 | 54% | 83% |
| CCC(=O)O/N=C1\c2ccccc2-c2c1c(N1CCN(c3ccccn3)CC1)nc1ccc(Br)cc21 | 3.13 µg/mL (≈ 5.77 µM) | 2.7 | 144 h | 13% | 83% | 81% | – | 95% | >13 | 83% | 88% |
| CCCCCCCC(=O)OC1(C)c2ccccc2-c2c1c(-n1ccnc1)nc1ccc(Br)cc21 (configuration not stated) | 3.42 µg/mL (≈ 6.6 µM) | 1.8 | 264 h | Not Active | 87% | 52% | – | 90% | 2.5 | 17% | 72% |
| C[C@H](NC(=O)OC(C)(C)C)C(=O)O/N=C1\c2ccccc2-c2c1c(N1CCN(c3ccccn3)CC1)nc1ccc(Br)cc21 | 6 µg/mL (≈ 9.12 µM) | 1.7 | 48 h | 66% | 100% | 100% | 480 h | 95% | – | – | – |
| CC(C)(C)OC(=O)NCC(=O)OC1(C)c2ccccc2-c2c1c(-n1ccnc1)nc1ccc(Br)cc21 (configuration not stated) | 2.03 µg/mL (≈ 3.69 µM) | 1.8 | 24 h | Not Active | 90% | 62% | – | 97% | 6 | 28% | 83% |
| CCCCCCCCCC(=O)O/N=C1\c2ccccc2-c2c1c(-n1ccnc1)nc1ccc(Br)cc21 | 3 µg/mL (≈ 5.5 µM) | 1.4 | 24 h | 90% | 100% | 81% | 144 h | 90% | – | – | – |
| CC(C)(C)OC(=O)N1CCC[C@H]1C(=O)O/N=C1\c2ccccc2-c2c1c(N1CCN(c3ccccn3)CC1)nc1ccc(Br)cc21 | 1.53 µg/mL (≈ 2.24 µM) | 2.3 | 24 h | 13% | 86% | 61% | – | 95% | >26 | 69% | 75% |
| CCCCCC(=O)O/N=C1\c2ccccc2-c2c1c(N1CCN(c3ccccn3)CC1)nc1ccc(Br)cc21 | 3.16 µg/mL (≈ 5.41 µM) | 2.1 | 576 h | 5% | 96% | 85% | – | 95% | >13 | 87% | 86% |
| CC(=O)OC1(C)c2ccccc2-c2c1c(-n1ccnc1)nc1ccc(Br)cc21 (configuration not stated) | 1.88 µg/mL (≈ 4.33 µM) | 2.7 | 240 h | Not Active | 94% | 63% | – | 90% | 7.5 | 35% | 90% |
